Laboratory results taken from ChEMBL document CHEMBL1153390, “Substituted terphenyl compounds as the first class of low molecular weight allosteric inhibitors of the luteinizing hormone receptor” (J Med Chem, 2009).
The source made the active and inactive calls. The rule behind the calls is not given here.

Columns and labels:
[1] = target: T1, Lutropin-choriogonadotropic hormone receptor (Homo sapiens, UniProt P22888); assay: Displacement of [3H]Org43553 from human luteinizing hormone receptor expressed in CHOK1 cells at 10 uM by scintillation spectrometry; type: cell-based; settings: CHO-K1
Procedure, shortened: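 Membranes (50 µg protein) from CHO-K1 cells stably expressing human LH receptor incubated 90 min at 30 °C with 4.5 nM [3H]Org 43553 and 10 µM compound. Buffer was 25 mM Tris-HCl pH 7.4, 2 mM MgCl2, 0.1% BSA. Nonspecific binding defined with 10 µM Org 43553. Filtration on GF/B, ice-cold washes, scintillation counting. Result given as % displacement of specific binding, n=2, duplicate.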

[2] = target: T1, Lutropin-choriogonadotropic hormone receptor; assay: Displacement of [3H]Org43553 from human luteinizing hormone receptor expressed in CHOK1 cells assessed as increase in radioligand dissociation at 10 uM by scintillation spectrometry relative to control; type: cell-based; settings: CHO-K1
Procedure, shortened: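 Membranes (50 µg protein) from CHO-K1 cells stably expressing human LH receptor preloaded with 4.5 nM [3H]Org 43553 for 90 min at 30 °C in 25 mM Tris-HCl pH 7.4, 2 mM MgCl2, 0.1% BSA. Dissociation then started with 10 µM Org 43553 ± 10 µM compound in 50% DMSO vehicle. Bound label measured after 30 min by GF/B filtration and scintillation counting. Control set at 100%. n=2, duplicate.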

[3] = target: T1, Lutropin-choriogonadotropic hormone receptor; assay: Displacement of [3H]Org43553 from human luteinizing hormone receptor expressed in CHOK1 cells; type: cell-based, CHO-K1
Procedure, shortened: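 CHO-K1 membranes stably expressing human LH receptor, 50 µg protein, in 25 mM Tris-HCl pH 7.4 with 2 mM MgCl2 and 0.1% BSA. Incubated with 4.5 nM [3H]Org 43553 at 30 °C for 90 min, using 10 µM or a range of competitor concentrations. Nonspecific binding defined with 10 µM Org 43553. Read by filtration and scintillation counting; IC50 from nonlinear regression.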

[4] = target: T1, Lutropin-choriogonadotropic hormone receptor; assay: Displacement of [125I]human chorionic gonadotropin from human luteinizing hormone receptor expressed in CHOK1 cells by gamma counting; type: cell-based; settings: CHO-K1
[5] = target: T1, Lutropin-choriogonadotropic hormone receptor; assay: Displacement of [125I]human chorionic gonadotropin from human luteinizing hormone receptor expressed in CHOK1 cells assessed as increase in radioligand dissociation at 10 uM after 4 hrs by infinite dilution method; type: cell-based; settings: CHO-K1
Procedure, shortened: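 CHO-K1 membranes expressing human LH receptor, prelabelled with 125I-hCG. Dissociation was started by infinite dilution in the presence of 10 µM compound, and bound radioligand was measured after 4 h. t=0 binding set 0% dissociation, nonspecific 100%. At least two assays in triplicate.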

[6] = target: T1, Lutropin-choriogonadotropic hormone receptor; assay: Antagonist activity at human luteinizing hormone receptor expressed in CHOK1 cells assessed as decrease in recombinant luteinizing hormone activation potency at 10 uM by c-AMP-mediated luciferase assay; type: functional, cell-based; settings: CHO-K1
Procedure, shortened: (§1)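 Cells as for the CRE-luciferase assay (human LH receptor, CHO-K1), stimulated 4 h with ten concentrations of recLH, rec-hCG or Org 43553, with or without 10 µM test compound. Luminescence read-out. Shift is the EC50 ratio with/without compound; 1 nM recLH response set 100%. At least three assays in duplicate.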

[7] = target: T1, Lutropin-choriogonadotropic hormone receptor; assay: Antagonist activity at human luteinizing hormone receptor expressed in CHOK1 cells assessed as decrease in recombinant human chorionic gonadotropin activation potency at 10 uM by c-AMP-mediated luciferase assay; type: functional, cell-based; settings: CHO-K1; procedure, shortened: as §1
[8] = target: T1, Lutropin-choriogonadotropic hormone receptor; assay: Antagonist activity at human luteinizing hormone receptor expressed in CHOK1 cells assessed as decrease in Org 43553 activation potency at 10 uM by c-AMP-mediated luciferase assay; type: functional, cell-based; settings: CHO-K1; procedure, shortened: as §1
[9] = target: T1, Lutropin-choriogonadotropic hormone receptor; assay: Agonist activity at human luteinizing hormone receptor expressed in CHOK1 cells assessed as c-AMP-mediated luciferase production at 10 uM; type: functional, cell-based; settings: CHO-K1
[10] = target: T1, Lutropin-choriogonadotropic hormone receptor; assay: Agonist activity at human luteinizing hormone receptor expressed in CHOK1 cells assessed as c-AMP-mediated luciferase production; type: functional, cell-based, CHO-K1
Procedure, shortened: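 CHO-K1 cells stably expressing human LH receptor and CRE-luciferase, 7.5 × 10^5 cells/mL in DMEM/F12 with insulin and apo-transferrin. Stimulated 4 h, then luciferase read by luminescence. Basal activity set 0%; 1 nM recLH set 100%. Means of at least three assays in duplicate.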

[11] = target: T2, Adenosine receptor A3 (Homo sapiens) (UniProt P0DMS8); assay: Activity at adenosine A3 receptor assessed as allosteric modulation
T2 sequence (whole entry): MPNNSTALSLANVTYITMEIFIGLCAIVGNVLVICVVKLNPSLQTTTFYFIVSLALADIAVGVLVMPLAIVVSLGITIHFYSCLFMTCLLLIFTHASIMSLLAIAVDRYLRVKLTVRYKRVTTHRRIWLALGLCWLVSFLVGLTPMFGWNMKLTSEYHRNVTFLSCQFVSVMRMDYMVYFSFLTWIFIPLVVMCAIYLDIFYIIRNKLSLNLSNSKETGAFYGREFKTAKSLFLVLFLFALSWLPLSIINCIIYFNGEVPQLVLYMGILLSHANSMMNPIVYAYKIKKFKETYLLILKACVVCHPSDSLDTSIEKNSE

[12] = target: T3, Adenosine receptor A1 (Homo sapiens) (UniProt P30542); assay: Binding affinity to adenosine A1 receptor
T3 sequence (whole entry): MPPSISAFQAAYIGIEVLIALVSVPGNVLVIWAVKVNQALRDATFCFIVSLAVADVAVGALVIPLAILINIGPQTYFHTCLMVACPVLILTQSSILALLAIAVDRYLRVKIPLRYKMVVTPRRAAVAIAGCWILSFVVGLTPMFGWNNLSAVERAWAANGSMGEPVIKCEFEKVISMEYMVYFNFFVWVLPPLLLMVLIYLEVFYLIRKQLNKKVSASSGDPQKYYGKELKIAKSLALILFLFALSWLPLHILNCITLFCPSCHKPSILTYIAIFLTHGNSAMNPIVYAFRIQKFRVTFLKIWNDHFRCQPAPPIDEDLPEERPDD

[13] = target: Adenosine receptor A2a (Homo sapiens) (UniProt P29274); assay: Binding affinity to adenosine A2A receptor
Adenosine receptor A2a (Homo sapiens), sequence (P29274 whole entry): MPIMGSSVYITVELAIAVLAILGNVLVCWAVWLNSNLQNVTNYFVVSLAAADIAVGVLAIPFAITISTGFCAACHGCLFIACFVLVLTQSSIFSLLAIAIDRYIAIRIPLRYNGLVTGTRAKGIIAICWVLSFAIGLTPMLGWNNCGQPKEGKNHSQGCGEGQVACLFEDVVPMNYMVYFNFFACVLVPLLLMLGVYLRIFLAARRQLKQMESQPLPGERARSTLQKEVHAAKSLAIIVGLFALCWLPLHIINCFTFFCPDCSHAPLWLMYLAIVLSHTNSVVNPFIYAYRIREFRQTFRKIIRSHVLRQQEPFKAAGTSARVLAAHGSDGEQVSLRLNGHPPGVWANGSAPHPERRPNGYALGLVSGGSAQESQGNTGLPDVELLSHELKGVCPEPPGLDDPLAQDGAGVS

T1 sequence (P22888 whole entry): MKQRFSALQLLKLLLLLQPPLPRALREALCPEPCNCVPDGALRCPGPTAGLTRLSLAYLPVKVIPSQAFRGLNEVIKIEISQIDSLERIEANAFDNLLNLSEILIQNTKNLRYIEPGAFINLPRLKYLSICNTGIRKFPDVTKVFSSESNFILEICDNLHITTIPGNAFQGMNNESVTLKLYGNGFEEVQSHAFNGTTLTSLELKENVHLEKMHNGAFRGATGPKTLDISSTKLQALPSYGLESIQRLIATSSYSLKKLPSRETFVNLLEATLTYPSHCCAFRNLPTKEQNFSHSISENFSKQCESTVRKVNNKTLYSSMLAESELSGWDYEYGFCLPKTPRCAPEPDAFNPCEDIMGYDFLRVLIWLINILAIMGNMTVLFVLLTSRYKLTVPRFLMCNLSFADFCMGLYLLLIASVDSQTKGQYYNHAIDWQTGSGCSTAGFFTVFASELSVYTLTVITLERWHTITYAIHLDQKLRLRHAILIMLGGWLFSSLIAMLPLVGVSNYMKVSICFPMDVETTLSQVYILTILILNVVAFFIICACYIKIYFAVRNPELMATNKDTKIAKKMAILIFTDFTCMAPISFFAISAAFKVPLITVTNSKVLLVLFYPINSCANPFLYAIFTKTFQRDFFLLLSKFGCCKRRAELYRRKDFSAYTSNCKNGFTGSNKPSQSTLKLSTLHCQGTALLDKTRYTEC

| Compound | Activity [1] [%] | Activity [2] [%] | further results |
| --- | --- | --- | --- |
| COc1ccc(-c2cc(OC(=O)NC3CCCC3)cc(-c3ccc(OC)cc3)c2)cc1 | 17 | 31 | – |
| O=C(NC1CCCC1)Oc1cc(-c2ccccc2)cc(-c2ccccc2)c1 | 91 | 88 | IC50 [3]: 2300 nM; Activity ([3]; CHO-K1): Dose-dependent effect; Activity [4]: inactive; Activity [5]: Active; fold change (FC) [6]: 3; fold change (FC) [7]: 3; fold change (FC) [8]: 2; Activity [9]: 31%; EC50 [10]: 1600 nM; Activity [11]: inactive |
| N#Cc1c(N)cc(-c2ccccc2)cc1-c1cccs1 | – | 29 | – |
| c1ccc(Cn2cnc3c(-c4ccccc4)cc(-c4ccccc4)nc32)cc1 | – | 16 | – |
| O=C(NC1CCCC1)Oc1cc(-c2ccc(Cl)c(Cl)c2)cc(-c2ccc(Cl)c(Cl)c2)c1 | 7 | – | – |
| COc1ccc(-c2cc(OC(=O)NC3CCCC3)cc(-c3ccccc3)c2)cc1 | 67 | 83 | – |
| COc1ccc(C(=O)Nc2nc(-c3ccccc3)cc(-c3ccccc3)n2)cc1 | – | 42 | – |
| O=C(NC1CCCC1)Oc1cc(-c2ccccc2)cc(-c2ccc(Cl)c(Cl)c2)c1 | 69 | 64 | – |
| O=C(NC1CCCC1)Oc1cccc(-c2ccccc2)c1 | 81 | 75 | Activity [6]: Active; Activity [7]: Active; Activity [8]: Active |
| Cc1ccc(-c2cc(OC(=O)NC3CCCC3)cc(-c3ccc(C)cc3)c2)cc1 | 62 | 59 | – |
| O=C(NC1CCCC1)Oc1cc(-c2ccc(Cl)cc2)cc(-c2ccc(Cl)cc2)c1 | 55 | – | – |
| O=C(NC1CCCC1)Oc1cc(-c2ccccc2)cc(-c2ccc(Cl)cc2)c1 | 77 | 71 | – |

Now from value to compound, other results behind:

| Activity [1] [%] | Activity [2] [%] | Compound | further results |
| --- | --- | --- | --- |
| 68 | 82 | CC(C)(C)NC(=O)Oc1cc(-c2ccccc2)cc(-c2ccccc2)c1 | – |
| -1 | 61 | CCNC(=O)Oc1cc(-c2ccccc2)cc(-c2ccccc2)c1 | – |
| 9 | 19 | O=C(Nc1ccc(Cl)cc1)Oc1cc(-c2ccccc2)cc(-c2ccccc2)c1 | – |
| -2 | 27 | Oc1cc(-c2ccccc2)cc(-c2ccccc2)c1 | – |
| 49 | 70 | O=C(Nc1cc(-c2ccccc2)cc(-c2ccccc2)c1)NC1CCCC1 | – |
| 30 | 80 | CCCCCNC(=O)Oc1cc(-c2ccccc2)cc(-c2ccccc2)c1 | – |
| 72 | 102 | Cc1ccc(-c2cc(OC(=O)NC3CCCC3)cc(-c3ccccc3)c2)cc1 | Activity [6]: Active; Activity [8]: Active |
| 30 | 56 | O=C(Nc1cc(-c2ccccc2)cc(-c2ccccc2)c1)C1CCCC1 | – |
| 9 | 42 | Nc1cc(-c2ccccc2)cc(-c2ccccc2)c1 | – |
| 58 | 35 | COc1ccc(NC(=O)Oc2cc(-c3ccccc3)cc(-c3ccccc3)c2)cc1 | – |
| 14 | 55 | CC(C)NC(=O)Oc1cc(-c2ccccc2)cc(-c2ccccc2)c1 | – |
| 47 | 72 | CCCNC(=O)Oc1cc(-c2ccccc2)cc(-c2ccccc2)c1 | – |
| 61 | 65 | CCCCNC(=O)Oc1cc(-c2ccccc2)cc(-c2ccccc2)c1 | – |
| 83 | 51 | O=C(NC1CCCCC1)Oc1cc(-c2ccccc2)cc(-c2ccccc2)c1 | – |
| 28 | 79 | O=C(Nc1ccccc1)Oc1cc(-c2ccccc2)cc(-c2ccccc2)c1 | Activity [12]: inactive; Activity [13]: inactive |
| 9 | 41 | O=C(Oc1cc(-c2ccccc2)cc(-c2ccccc2)c1)C1CCCC1 | – |
